Measured values gathered from unrelated publications.
EGFR: Epidermal growth factor receptor (EGFR, Homo sapiens, UniProt P00533)
EGFR A750P/del747-749: Epidermal growth factor receptor (EGFR, Homo sapiens, UniProt P00533, A750P/del747-749)
EGFR G719S: Epidermal growth factor receptor (EGFR, Homo sapiens, UniProt P00533, G719S)
EGFR L858R/T790M: Epidermal growth factor receptor (EGFR, Homo sapiens, UniProt P00533, L858R/T790M)
EGFR G719C: Epidermal growth factor receptor (EGFR, Homo sapiens, UniProt P00533, G719C)
EGFR L861Q: Epidermal growth factor receptor (EGFR, Homo sapiens, UniProt P00533, L861Q)
EGFR del746-750: Epidermal growth factor receptor (EGFR, Homo sapiens, UniProt P00533, del746-750)
EGFR L858R: Epidermal growth factor receptor (EGFR, Homo sapiens, UniProt P00533, L858R)
EGFR del747-752/P753S: Epidermal growth factor receptor (EGFR, Homo sapiens, UniProt P00533, del747-752/P753S)
EGFR T790M: Epidermal growth factor receptor (EGFR, Homo sapiens, UniProt P00533, T790M)

| SMILES | target | observed | method | concentration | remaining binding |
| --- | --- | --- | --- | --- | --- |
| CC(C)(C)c1ccc(-c2nc(CBr)nn2-c2cccc(O)c2)cc1 | EGFR | cell-free assay | competition with immobilised ligand | 10 µM | 85% |
| Nc1ncc2c(n1)-c1c([nH]c3ccc(C#CC4CC4)cc13)CCCC2 | EGFR A750P/del747-749 | binding | competition with immobilised ligand | 1 µM | 84% |
| CN(C)c1nccc(-c2cnc3ncccn23)n1 | EGFR | binding | – | 1 µM | 63% |
| O=C(Nc1cccnn1)N1CC(C/C=C/c2cncc(Oc3ccc(C(F)(F)F)cn3)n2)C1 | EGFR G719S | cell-free assay | competition with immobilised ligand | 1 µM | 100% |
| Cc1cnc(Nc2ccc(C(=O)N3CCC(N4CCCC4)CC3)cc2)nc1-c1cc2ccccc2s1 | EGFR L858R/T790M | binding | competition with immobilised ligand | 1 µM | 59% |
| CN1CCN(c2ccc(Nc3nccc(-c4ccccc4)n3)cc2C(F)(F)F)CC1 | EGFR G719C | binding | – | 10 µM | 64% |
| O=C(Nc1c[nH]nc1C(=O)NC1CCNCC1)c1cc(F)cc(F)c1 | EGFR L861Q | binding | competition with immobilised ligand | 1 µM | 100% |
| O=C(NCCCN1CCOCC1)c1ccc(Nc2nccc(-c3cc4ccccc4s3)n2)cc1 | EGFR A750P/del747-749 | binding | competition with immobilised ligand | 1 µM | 100% |
| COc1ncc2cc3ccccc3nc2c1C#N | EGFR del746-750 | cell-free assay | competition with immobilised ligand | 5 µM | 87% |
| Cc1cnn2ncc(-c3ccnc(N(C)C)n3)c2c1 | EGFR del746-750 | binding | – | 1 µM | 100% |
| COc1cnc(Nc2cccc(S(N)(=O)=O)c2)nc1N1CCN(c2ccccc2)CC1 | EGFR L858R | binding | competition with immobilised ligand | 1 µM | 89% |
| N[C@H]1CCN(c2nccc(-c3cnn4ncccc34)n2)C1 | EGFR G719S | binding | – | 1 µM | 93% |
| O=C(c1ccc(Nc2ncc(Cl)c(-c3cc4ccccc4s3)n2)cc1)N1CCC(N2CCCC2)CC1 | EGFR G719S | binding | competition with immobilised ligand | 1 µM | 98% |
| Cc1ccc(NC(=O)c2ccc(CN3CCN(C)CC3)cc2)cc1Nc1nccc(-c2cccnc2)n1 | EGFR | cell-free assay | competition with immobilised ligand | 10 µM | 71% |
| CCN1CCN(Cc2ccc(C(=O)Nc3ccc(C)c(Oc4ccc5c(c4)CC(=O)N5)c3)cc2C(F)(F)F)CC1 | EGFR L858R/T790M | binding | competition with immobilised ligand | 1 µM | 90% |
| C[C@H](c1cccc(C#N)c1)n1cc(Cl)cc(C(N)=O)c1=N | EGFR L858R | cell-free assay | competition with immobilised ligand | 1 µM | 86% |
| CN(c1nccc(-c2cnn3ncccc23)n1)C1CC1 | EGFR L858R | binding | – | 1 µM | 100% |
| CCCOc1ccc([C@@H]2[C@@H](C(=O)O)[C@H](c3ccc4c(c3)OCO4)CN2CC(=O)Nc2c(CC)cccc2CC)cc1 | EGFR L861Q | cell-free assay | competition with immobilised ligand | 1 µM | 100% |

| SMILES | target | observed | method | concentration | remaining binding |
| --- | --- | --- | --- | --- | --- |
| CNC(=O)[C@@H]1CC[C@@H](n2c(-c3ccc4cnccc4c3)nc3ccc(C(=O)NCc4cccc(C(N)=O)c4)cc32)C1 | EGFR del747-752/P753S | binding | competition with immobilised ligand | 1 µM | 100% |
| O=C(c1ccc(Nc2nccc(-c3cc4ccccc4s3)n2)cc1)N1CCC(N2CCCC2)CC1 | EGFR del746-750 | binding | competition with immobilised ligand | 1 µM | 100% |
| COc1cnc(Nc2cccc(S(N)(=O)=O)c2)nc1N1CCN(c2ccccc2)C(=O)C1 | Epidermal growth factor receptor (EGFR, Homo sapiens, UniProt P00533, del752-759) | binding | competition with immobilised ligand | 1 µM | 100% |
| CN(C)c1nccc(-c2cnn3ncccc23)n1 | EGFR T790M | binding | – | 1 µM | 100% |
| NS(=O)(=O)c1cc(NC(=O)C2(c3ccccc3Cl)CC2)ccc1Oc1cccc(Cl)c1 | EGFR del747-752/P753S | cell-free assay | competition with immobilised ligand | 1 µM | 57% |
| O=C(NCC1CCOCC1)c1n[nH]cc1NC(=O)c1c(F)cccc1F | EGFR G719C | binding | competition with immobilised ligand | 1 µM | 100% |
| O=C(c1ccc(Nc2ncc(Cl)c(-c3ccc(Cl)s3)n2)cc1)N1CCC(N2CCCC2)CC1 | EGFR del747-752/P753S | binding | competition with immobilised ligand | 1 µM | 82% |
| COc1ccc2c(c1)O[C@H](c1ccc(OC)c(OC)c1)C[C@@H]2NC(=O)C1(c2ccc3c(c2)OC(F)(F)O3)CC1 | EGFR L858R | cell-free assay | competition with immobilised ligand | 1 µM | 100% |
| c1cncc(-c2cccc(Nc3nccc(NC4CCCCC4)n3)c2)c1 | EGFR L861Q | binding | competition with immobilised ligand | 10 µM | 53% |
| CN1CCN(c2ccc(Nc3nccc(-c4cccc([N+](=O)[O-])c4)n3)cc2C(F)(F)F)CC1 | EGFR T790M | binding | – | 10 µM | 45% |
| CC(=O)N1CCC(c2ccc(C(=O)NC(=N)N)cc2C(F)(F)F)CC1 | Epidermal growth factor receptor (EGFR, Homo sapiens, UniProt P00533, del747-750/T751S) | cell-free assay | competition with immobilised ligand | 1 µM | 100% |
| COc1ccnn2ncc(-c3ccnc(N(C)C)n3)c12 | EGFR L858R | binding | – | 1 µM | 100% |
| O=C(Nc1ccc(Oc2ccc(F)cc2)cc1)N1CCc2ncccc2[C@H]1c1ccc(F)cc1 | EGFR T790M | cell-free assay | competition with immobilised ligand | 1 µM | 87% |
| O=C(NCCCN1CCOCC1)c1ccc(Nc2ncc(Cl)c(-c3ccc(Cl)s3)n2)cc1 | EGFR G719C | binding | competition with immobilised ligand | 1 µM | 100% |
| O=C(NC1CCC1)c1ccc2nc(-c3cccc(NS(=O)(=O)NCCN4CCCCC4)c3)cn2c1 | EGFR del747-752/P753S | cell-free assay | competition with immobilised ligand | 10 µM | 100% |
| C[C@H]1CCN(c2nccc(-c3cnn4ncccc34)n2)C1 | EGFR del746-750 | binding | – | 1 µM | 71% |
| CC(C)(O)c1cncc(-c2nc3ccc(F)cc3n2C2CC2)c1 | EGFR L861Q | cell-free assay | competition with immobilised ligand | 1 µM | 100% |
